Experimental data as given in ChEMBL document CHEMBL2331504, “New pyrazole derivatives containing 1,2,4-triazoles and benzoxazoles as potent antimicrobial and analgesic agents” (2013).
Converted amounts (≈) assume the structure as drawn.

Assays:
Assay type in all cases: functional
Rattus norvegicus [1] = assay: Analgesic activity against Wistar albino rat at 200 mg/kg, ip measured immediately after 120 mins post compound treatment by tail flick method (reference value: 2.22 +/- 0.07 %); settings: 2 h, route intraperitoneal, read-out: INH
Rattus norvegicus [2] = assay: Analgesic activity against Wistar albino rat at 200 mg/kg, ip measured immediately after 60 mins post compound treatment by tail flick method (reference value: 4.18 +/- 0.13 %); settings: 1 h, route intraperitoneal, read-out: INH
Rattus norvegicus [3] = assay: Analgesic activity against Wistar albino rat at 200 mg/kg, ip measured immediately after 30 mins post compound treatment by tail flick method (reference value: 4.20 +/- 0.12 %); settings: 0.5 h, route intraperitoneal
Rattus norvegicus [4] = assay: Analgesic activity against Wistar albino rat at 200 mg/kg, ip measured immediately after compound administration by tail flick method (reference value: 1.9 +/- 0.12 %); settings: route intraperitoneal, read-out: INH
Candida albicans = assay: Antimicrobial activity against Candida albicans after 16 hrs by serial dilution method
Method in brief: (§1)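 Tube broth serial dilution in trypticase soya broth, from 1 mg/mL DMF stocks. Cultures were grown 6 h at 37 °C, adjusted to a McFarland standard, then diluted to a 10^5 cfu/mL inoculum. Tubes were incubated 16 h at 37 °C, alongside inoculum and broth controls and ceftriaxone or fluconazole reference. MIC was read as the tubes showing no visible growth.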

Pseudomonas aeruginosa = assay: Antimicrobial activity against Pseudomonas aeruginosa after 16 hrs by serial dilution method; method in brief: as §1
Escherichia coli = assay: Antimicrobial activity against Escherichia coli after 16 hrs by serial dilution method; method in brief: as §1
Bacillus subtilis = assay: Antimicrobial activity against Bacillus subtilis after 16 hrs by serial dilution method; method in brief: as §1
Staphylococcus aureus = assay: Antimicrobial activity against Staphylococcus aureus after 16 hrs by serial dilution method; method in brief: as §1
Rattus norvegicus [5] = assay: Analgesic activity against Wistar albino rat at 2 mg/kg, ip measured immediately after 120 mins post compound treatment by tail flick method (reference value: 2.22 +/- 0.07 %); settings: 2 h, route intraperitoneal
Rattus norvegicus [6] = assay: Analgesic activity against Wistar albino rat at 2 mg/kg, ip measured immediately after 60 mins post compound treatment by tail flick method (reference value: 4.18 +/- 0.13 %); settings: 1 h, route intraperitoneal
Rattus norvegicus [7] = assay: Analgesic activity against Wistar albino rat at 2 mg/kg, ip measured immediately after 30 mins post compound treatment by tail flick method (reference value: 4.20 +/- 0.12 %); settings: 0.5 h, route intraperitoneal
Rattus norvegicus [8] = assay: Analgesic activity against Wistar albino rat at 2 mg/kg, ip measured immediately after compound administration by tail flick method (reference value: 1.9 +/- 0.12 %); settings: route intraperitoneal

Structure (SMILES)	tail flick reaction time at 200 mg/kg (Rattus norvegicus [1])	tail-flick reaction time at 200 mg/kg (Rattus norvegicus [2])	inhibition in vivo at 200 mg/kg (Rattus norvegicus [3])	tail-flick reaction time at 200 mg/kg (Rattus norvegicus [4])	MIC (Candida albicans)	MIC (Pseudomonas aeruginosa)	MIC (Escherichia coli)	MIC (Bacillus subtilis)	MIC (Staphylococcus aureus)	inhibition in vivo at 2 mg/kg (Rattus norvegicus [5])	inhibition in vivo at 2 mg/kg (Rattus norvegicus [6])	inhibition in vivo at 2 mg/kg (Rattus norvegicus [7])	inhibition in vivo at 2 mg/kg (Rattus norvegicus [8])
Cc1ccc(-c2nnc(S)n2/N=C/c2c[nH]nc2-c2ccc(Cl)cc2Cl)cn1	2.98%	4.15%	3.5%	2.93%	6.25 µg/mL (≈ 14.5 µM)	1.61 µg/mL (≈ 3.75 µM)	3.12 µg/mL (≈ 7.26 µM)	1.61 µg/mL (≈ 3.75 µM)	3.12 µg/mL (≈ 7.26 µM)				
O=C(CSc1nc2ccccc2o1)N/N=C/c1c[nH]nc1-c1ccc(Cl)cc1Cl	3.62%	3.45%	3.38%	2.27%	12.5 µg/mL (≈ 28 µM)	6.25 µg/mL (≈ 14 µM)	3.12 µg/mL (≈ 7 µM)	6.25 µg/mL (≈ 14 µM)	12.5 µg/mL (≈ 28 µM)				
CSc1ccc(-c2n[nH]cc2/C=N/NC(=O)CSc2nc3ccccc3o2)cc1	3.83%	3.53%	3.15%	3.05%	12.5 µg/mL (≈ 29.5 µM)	6.25 µg/mL (≈ 14.8 µM)	6.25 µg/mL (≈ 14.8 µM)	12.5 µg/mL (≈ 29.5 µM)	6.25 µg/mL (≈ 14.8 µM)				
O=C(CSc1nc2ccccc2o1)N/N=C/c1c[nH]nc1-c1cc(Cl)sc1Cl	3.06%	2.93%	2.82%	2.55%	25 µg/mL (≈ 55.3 µM)	6.25 µg/mL (≈ 13.8 µM)	3.12 µg/mL (≈ 6.91 µM)	3.12 µg/mL (≈ 6.91 µM)	6.25 µg/mL (≈ 13.8 µM)				
O=C(CSc1nc2ccccc2o1)N/N=C/c1c[nH]nc1-c1ccc(-c2ccccc2)cc1	3.63%	3.43%	3.27%	3.13%	25 µg/mL (≈ 55.1 µM)	12.5 µg/mL (≈ 27.6 µM)	25 µg/mL (≈ 55.1 µM)	12.5 µg/mL (≈ 27.6 µM)	12.5 µg/mL (≈ 27.6 µM)				
Clc1ccc(-c2n[nH]cc2/C=N/Nc2nc3cc(Cl)cc(Cl)c3o2)c(Cl)c1	3.2%	3.05%	2.92%	2.75%	12.5 µg/mL (≈ 28.3 µM)	3.12 µg/mL (≈ 7.08 µM)	12.5 µg/mL (≈ 28.3 µM)	6.25 µg/mL (≈ 14.2 µM)	12.5 µg/mL (≈ 28.3 µM)				
CSc1ccc(-c2n[nH]cc2/C=N/Nc2nc3cc(Cl)cc(Cl)c3o2)cc1	3.63%	3.57%	3.42%	3.25%	25 µg/mL (≈ 59.8 µM)	12.5 µg/mL (≈ 29.9 µM)	12.5 µg/mL (≈ 29.9 µM)	12.5 µg/mL (≈ 29.9 µM)	6.25 µg/mL (≈ 14.9 µM)				
Clc1cc(Cl)c2oc(N/N=C/c3c[nH]nc3-c3cc(Cl)sc3Cl)nc2c1	3.1%	3.07%	3.03%	2.98%	12.5 µg/mL (≈ 28 µM)	3.12 µg/mL (≈ 6.99 µM)	3.12 µg/mL (≈ 6.99 µM)	6.25 µg/mL (≈ 14 µM)	3.12 µg/mL (≈ 6.99 µM)				
Clc1cc(Cl)c2oc(N/N=C/c3c[nH]nc3-c3ccc(-c4ccccc4)cc3)nc2c1	2.95%	2.77%	2.65%	2.43%	25 µg/mL (≈ 55.8 µM)	12.5 µg/mL (≈ 27.9 µM)	12.5 µg/mL (≈ 27.9 µM)	25 µg/mL (≈ 55.8 µM)	12.5 µg/mL (≈ 27.9 µM)				
CSc1ccc(-c2n[nH]cc2/C=N/n2c(S)nnc2-c2ccncc2)cc1	2.9%	2.83%	2.77%	2.62%	12.5 µg/mL (≈ 31.8 µM)	6.25 µg/mL (≈ 15.9 µM)	3.12 µg/mL (≈ 7.94 µM)	3.12 µg/mL (≈ 7.94 µM)	3.12 µg/mL (≈ 7.94 µM)				
Sc1nnc(COc2cccc3ccccc23)n1/N=C/c1c[nH]nc1-c1ccc(Cl)cc1Cl	3.08%	2.25%	2.93%	2.85%	12.5 µg/mL (≈ 25.2 µM)	1.61 µg/mL (≈ 3.26 µM)	3.12 µg/mL (≈ 6.31 µM)	3.12 µg/mL (≈ 6.31 µM)	6.25 µg/mL (≈ 12.6 µM)				
Sc1nnc(COc2cccc3ccccc23)n1/N=C/c1c[nH]nc1-c1cc(Cl)sc1Cl	2.2%	2.28%	2.52%	2.67%	6.25 µg/mL (≈ 12.5 µM)	1.61 µg/mL (≈ 3.22 µM)	3.12 µg/mL (≈ 6.23 µM)	1.61 µg/mL (≈ 3.22 µM)	1.61 µg/mL (≈ 3.22 µM)				
CC(C)=CCN1CC[C@]2(C)c3cc(O)ccc3C[C@H]1[C@H]2C [(+)-PENTAZOCINE]										2.22%	2.18%	2.17%	1.9%
CO/N=C(\C(=O)N[C@@H]1C(=O)N2C(C(=O)O)=C(CSc3nc(=O)c(O)nn3C)CS[C@H]12)c1csc(N)n1 [CEFTRIAXONE]						1.61 µg/mL (≈ 2.91 µM)	1.61 µg/mL (≈ 2.91 µM)	1.61 µg/mL (≈ 2.91 µM)	3.12 µg/mL (≈ 5.63 µM)				
OC(Cn1cncn1)(Cn1cncn1)c1ccc(F)cc1F [FLUCONAZOLE]					6.25 µg/mL (≈ 20.4 µM)								
